{
  "source": "paper PMC4415995",
  "about": "(Advances in Therapy, 2015)",
  "test_system": "Japanese patients with T2DM",
  "assay": "Plasma glucose concentrations, 7-day once-daily dosing",
  "assay_type": "in vivo, human",
  "outline": "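Plasma glucose was measured by a glucose dehydrogenase enzymatic UV method. Sampling was pre-breakfast/pre-dose and 0.5–24 h after breakfast on Day −1, after dosing on Days 1 and 7, and pre-breakfast on Days 11 and 14. Standardized ~600 kcal meals were given, with lunch and dinner at 4 and 12 h. AUC, Cmax and tmax were non-compartmental. MPG was the mean of the 0, 2, 4, 6, 12, 14 and 16 h values. LS mean difference vs placebo with 95% CI.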",
  "note": "Marks after values point to notes of the source that are not given here.",
  "data": [
    {"smiles": "CCOc1ccc(Cc2cc([C@@H]3S[C@H](CO)[C@@H](O)[C@H](O)[C@H]3O)c(OC)cc2C)cc1", "note": "[Luseogliflozin, (1S)-1,5-anhydro-1-[5-(4-ethoxybenzyl)-2-methoxy-4-methylphenyl]-1-thio-D-glucitol]", "values": [
      {"measurement": "Plasma glucose C max12–16h (after dinner)", "setting": "1 mg OD, Day 7", "value": "242 ± 41.3", "unit": "mg/dL"},
      {"measurement": "Plasma glucose C max12–16h (after dinner) LS mean difference vs placebo (95% CI)", "setting": "1 mg OD, Day 7", "value": "−29.4 (−53.8, −5.06)* mg/dL"},
      {"measurement": "FPG (24 h after dose)", "setting": "2.5 mg OD, Day 1", "value": "141 ± 23", "unit": "mg/dL"},
      {"measurement": "FPG (24 h after dose) LS mean difference vs placebo (95% CI)", "setting": "2.5 mg OD, Day 1", "value": "−23.0 (−31.6, −14.4)* mg/dL"},
      {"measurement": "MPG0–16h", "setting": "2.5 mg OD, Day 1", "value": "210 ± 35.7", "unit": "mg/dL"},
      {"measurement": "MPG0–16h LS mean difference vs placebo (95% CI)", "setting": "2.5 mg OD, Day 1", "value": "−23.8 (−33.7, −13.9)* mg/dL"},
      {"measurement": "Plasma glucose AUC0–4h (after breakfast)", "setting": "2.5 mg OD, Day 1", "value": "868 ± 166", "unit": "mg·h/dL"},
      {"measurement": "Plasma glucose AUC0–4h (after breakfast) LS mean difference vs placebo (95% CI)", "setting": "2.5 mg OD, Day 1", "value": "−106 (−159, −53.6)* mg h/dL"},
      {"measurement": "Plasma glucose AUC4–8h (after lunch)", "setting": "2.5 mg OD, Day 1", "value": "879 ± 176", "unit": "mg·h/dL"},
      {"measurement": "Plasma glucose AUC4–8h (after lunch) LS mean difference vs placebo (95% CI)", "setting": "2.5 mg OD, Day 1", "value": "−147 (−224, −69.0)* mg h/dL"},
      {"measurement": "Plasma glucose AUC12–16h (after dinner)", "setting": "2.5 mg OD, Day 1", "value": "944 ± 123", "unit": "mg·h/dL"},
      {"measurement": "Plasma glucose AUC12–16h (after dinner) LS mean difference vs placebo (95% CI)", "setting": "2.5 mg OD, Day 1", "value": "−71.1 (−123, −19.2)* mg h/dL"},
      {"measurement": "Plasma glucose C max0–4h (after breakfast)", "setting": "2.5 mg OD, Day 1", "value": "254 ± 48.7", "unit": "mg/dL"},
      {"measurement": "Plasma glucose C max4–8h (after lunch)", "setting": "2.5 mg OD, Day 1", "value": "250 ± 54.5", "unit": "mg/dL"},
      {"measurement": "Plasma glucose C max4–8h (after lunch) LS mean difference vs placebo (95% CI)", "setting": "2.5 mg OD, Day 1", "value": "−43.5 (−67.2, −19.7)* mg/dL"},
      {"measurement": "Plasma glucose C max12–16h (after dinner)", "setting": "2.5 mg OD, Day 1", "value": "279 ± 40.2", "unit": "mg/dL"},
      {"measurement": "Plasma glucose C max12–16h (after dinner) LS mean difference vs placebo (95% CI)", "setting": "2.5 mg OD, Day 1", "value": "−26.1 (−44.6, −7.60)* mg/dL"},
      {"measurement": "FPG (24 h after dose)", "setting": "2.5 mg OD, Day 7", "value": "122 ± 14", "unit": "mg/dL"},
      {"measurement": "FPG (24 h after dose) LS mean difference vs placebo (95% CI)", "setting": "2.5 mg OD, Day 7", "value": "−41.3 (−53.5, −29.0)* mg/dL"},
      {"measurement": "MPG0–16h", "setting": "2.5 mg OD, Day 7", "value": "181 ± 21.2", "unit": "mg/dL"},
      {"measurement": "MPG0–16h LS mean difference vs placebo (95% CI)", "setting": "2.5 mg OD, Day 7", "value": "−50.1 (−66.7, −33.4)* mg/dL"},
      {"measurement": "Plasma glucose AUC0–4h (after breakfast)", "setting": "2.5 mg OD, Day 7", "value": "738 ± 102", "unit": "mg·h/dL"},
      {"measurement": "Plasma glucose AUC0–4h (after breakfast) LS mean difference vs placebo (95% CI)", "setting": "2.5 mg OD, Day 7", "value": "−221 (−297, −145)* mg h/dL"},
      {"measurement": "Plasma glucose AUC4–8h (after lunch)", "setting": "2.5 mg OD, Day 7", "value": "802 ± 127", "unit": "mg·h/dL"},
      {"measurement": "Plasma glucose AUC4–8h (after lunch) LS mean difference vs placebo (95% CI)", "setting": "2.5 mg OD, Day 7", "value": "−250 (−348, −152)* mg h/dL"},
      {"measurement": "Plasma glucose AUC12–16h (after dinner)", "setting": "2.5 mg OD, Day 7", "value": "828 ± 63.2", "unit": "mg·h/dL"},
      {"measurement": "Plasma glucose AUC12–16h (after dinner) LS mean difference vs placebo (95% CI)", "setting": "2.5 mg OD, Day 7", "value": "−149 (−224, −73.6)* mg h/dL"},
      {"measurement": "Plasma glucose C max0–4h (after breakfast)", "setting": "2.5 mg OD, Day 7", "value": "219 ± 26.3", "unit": "mg/dL"},
      {"measurement": "Plasma glucose C max4–8h (after lunch)", "setting": "2.5 mg OD, Day 7", "value": "230 ± 30.0", "unit": "mg/dL"},
      {"measurement": "Plasma glucose C max4–8h (after lunch) LS mean difference vs placebo (95% CI)", "setting": "2.5 mg OD, Day 7", "value": "−65.6 (−94.0, −37.1)* mg/dL"},
      {"measurement": "Plasma glucose C max12–16h (after dinner)", "setting": "2.5 mg OD, Day 7", "value": "250 ± 23.3", "unit": "mg/dL"},
      {"measurement": "Plasma glucose C max12–16h (after dinner) LS mean difference vs placebo (95% CI)", "setting": "2.5 mg OD, Day 7", "value": "−36.2 (−61.2, −11.3)* mg/dL"},
      {"measurement": "FPG (24 h after dose)", "setting": "5 mg OD, Day 1", "value": "132 ± 12", "unit": "mg/dL"},
      {"measurement": "FPG (24 h after dose) LS mean difference vs placebo (95% CI)", "setting": "5 mg OD, Day 1", "value": "−20.8 (−29.5, −12.1)* mg/dL"},
      {"measurement": "MPG0–16h", "setting": "5 mg OD, Day 1", "value": "173 ± 26.7", "unit": "mg/dL"},
      {"measurement": "MPG0–16h LS mean difference vs placebo (95% CI)", "setting": "5 mg OD, Day 1", "value": "−27.4 (−37.4, −17.4)* mg/dL"},
      {"measurement": "Plasma glucose AUC0–4h (after breakfast)", "setting": "5 mg OD, Day 1", "value": "752 ± 87.6", "unit": "mg·h/dL"},
      {"measurement": "Plasma glucose AUC0–4h (after breakfast) LS mean difference vs placebo (95% CI)", "setting": "5 mg OD, Day 1", "value": "−100 (−154, −46.5)* mg h/dL"},
      {"measurement": "Plasma glucose AUC4–8h (after lunch)", "setting": "5 mg OD, Day 1", "value": "710 ± 120", "unit": "mg·h/dL"},
      {"measurement": "Plasma glucose AUC4–8h (after lunch) LS mean difference vs placebo (95% CI)", "setting": "5 mg OD, Day 1", "value": "−104 (−183, −25.1)* mg h/dL"},
      {"measurement": "Plasma glucose AUC12–16h (after dinner)", "setting": "5 mg OD, Day 1", "value": "766 ± 118", "unit": "mg·h/dL"},
      {"measurement": "Plasma glucose AUC12–16h (after dinner) LS mean difference vs placebo (95% CI)", "setting": "5 mg OD, Day 1", "value": "−133 (−184, −81.7)* mg h/dL"},
      {"measurement": "Plasma glucose C max0–4h (after breakfast)", "setting": "5 mg OD, Day 1", "value": "231 ± 16.6", "unit": "mg/dL"},
      {"measurement": "Plasma glucose C max4–8h (after lunch)", "setting": "5 mg OD, Day 1", "value": "207 ± 33.1", "unit": "mg/dL"},
      {"measurement": "Plasma glucose C max4–8h (after lunch) LS mean difference vs placebo (95% CI)", "setting": "5 mg OD, Day 1", "value": "−32.4 (−56.5, −8.28)* mg/dL"},
      {"measurement": "Plasma glucose C max12–16h (after dinner)", "setting": "5 mg OD, Day 1", "value": "225 ± 33.2", "unit": "mg/dL"},
      {"measurement": "Plasma glucose C max12–16h (after dinner) LS mean difference vs placebo (95% CI)", "setting": "5 mg OD, Day 1", "value": "−41.8 (−60.2, −23.5)* mg/dL"},
      {"measurement": "FPG (24 h after dose)", "setting": "5 mg OD, Day 7", "value": "126 ± 13", "unit": "mg/dL"},
      {"measurement": "FPG (24 h after dose) LS mean difference vs placebo (95% CI)", "setting": "5 mg OD, Day 7", "value": "−30.6 (−43.1, −18.1)* mg/dL"},
      {"measurement": "MPG0–16h", "setting": "5 mg OD, Day 7", "value": "168 ± 27.8", "unit": "mg/dL"},
      {"measurement": "MPG0–16h LS mean difference vs placebo (95% CI)", "setting": "5 mg OD, Day 7", "value": "−38.9 (−55.7, −22.1)* mg/dL"},
      {"measurement": "Plasma glucose AUC0–4h (after breakfast)", "setting": "5 mg OD, Day 7", "value": "708 ± 87.5", "unit": "mg·h/dL"},
      {"measurement": "Plasma glucose AUC0–4h (after breakfast) LS mean difference vs placebo (95% CI)", "setting": "5 mg OD, Day 7", "value": "−162 (−239, −84.9)* mg h/dL"},
      {"measurement": "Plasma glucose AUC4–8h (after lunch)", "setting": "5 mg OD, Day 7", "value": "710 ± 105", "unit": "mg·h/dL"},
      {"measurement": "Plasma glucose AUC4–8h (after lunch) LS mean difference vs placebo (95% CI)", "setting": "5 mg OD, Day 7", "value": "−184 (−284, −84.3)* mg h/dL"},
      {"measurement": "Plasma glucose AUC12–16h (after dinner)", "setting": "5 mg OD, Day 7", "value": "755 ± 137", "unit": "mg·h/dL"},
      {"measurement": "Plasma glucose AUC12–16h (after dinner) LS mean difference vs placebo (95% CI)", "setting": "5 mg OD, Day 7", "value": "−131 (−205, −57.5)* mg h/dL"},
      {"measurement": "Plasma glucose C max0–4h (after breakfast)", "setting": "5 mg OD, Day 7", "value": "222 ± 19.4", "unit": "mg/dL"},
      {"measurement": "Plasma glucose C max4–8h (after lunch)", "setting": "5 mg OD, Day 7", "value": "211 ± 35.1", "unit": "mg/dL"},
      {"measurement": "Plasma glucose C max4–8h (after lunch) LS mean difference vs placebo (95% CI)", "setting": "5 mg OD, Day 7", "value": "−41.0 (−69.8, −12.1)* mg/dL"},
      {"measurement": "Plasma glucose C max12–16h (after dinner)", "setting": "5 mg OD, Day 7", "value": "223 ± 38.8", "unit": "mg/dL"},
      {"measurement": "Plasma glucose C max12–16h (after dinner) LS mean difference vs placebo (95% CI)", "setting": "5 mg OD, Day 7", "value": "−33.7 (−58.4, −9.02)* mg/dL"}
    ]}
  ]
}
